Publication PMC4292800 (Bioorganic & medicinal chemistry, 2014)

Legend:
[1] = tested on: primary CD34+ normal human blood stem cells; test: MTT cytotoxicity selectivity, normal blood stem cells versus AML cells; assay type: cell-based; details: CD34+ normal human blood stem cells vs MA9.3RAS
Procedure, shortened: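 Both cell types get the same MTT assay. AML cells are cultured in IMDM with 20% bovine calf serum; UCB cells in the same medium plus SCF, IL-3, IL-6, Flt-3L and TPO. Cells are seeded at 4 × 10^4/well, held overnight at 37°C, then exposed 48 h to freshly dissolved test compound. Medium is replaced with MTT for 4 h, then DMSO, OD 575 nm. IC50 comes from a four-parameter sigmoid fit (triplicates, repeated twice), and the ratio is normal IC50 over AML IC50.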

[2] = Oxidation of 14 to 14-ox/14-red by HPLC; assay type: physicochemical
Procedure, shortened: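 Oxidation of the test compound to its bicyclic oxidised/reduced products was followed by reverse-phase C-18 HPLC. Under normal atmosphere the reaction was fitted as pseudo-zero-order to give t1/2. Activation used one molar equivalent of hydrogen peroxide, and rate enhancement was estimated from a lower-limit t1/2 against the atmosphere-only reaction.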

[3] = Oxidation kinetics of 1 into 2 by HPLC; assay type: physicochemical
Procedure, shortened: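 In PBS, alone or with 10 mM H2O2 (a tenfold excess), the test compound's conversion to its oxidised product was followed by reverse-phase HPLC on a C-18 column (Synergi Hydro-RP, 4 μm, 80 Å, 150 × 4.6 mm), and a conversion rate was derived. N-acetylcysteine was then added in limiting amount to mimic cellular thiol addition; the adduct was confirmed by FTMS.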

Compound: O=C(COc1ccccc1)Nc1cc(O)ccc1O [Compound 10, N-(2,5-dihydroxyphenyl)-2-phenoxyacetamide]
- selectivity factor (ratio of IC50 of normal cells over IC50 of AML cells) [1]: limited selectivity

Compound: O=C(CNC1CCCCC1)Nc1cc(O)ccc1O [Compound 14, 2-(cyclohexylamino)-N-(2,5-dihydroxyphenyl)acetamide]
- time for conversion of all 14 ([2]; hydrogen peroxide (Figure 3C legend)): less than 0.1 hrs
- activation by hydrogen peroxide ([2]; rate enhancement with hydrogen peroxide vs atmosphere): more than 150 fold
- conversion of 14 to its oxidation product ([2]; under argon atmosphere, two hours): 4±3%

Compound: CN(CC(=O)Nc1cc(O)ccc1O)c1ccccc1 [Compound 1, N-(2,5-dihydroxyphenyl)-2-(methyl(phenyl)amino) acetamide]
- rate of conversion of 1 to 2 ([3]; PBS, absence of exogenous oxidant): 0.011 ± 0.002 min^−
- conversion of 1 to 2 ([3]; PBS, no exogenous oxidant, in one hour): approximately 50%
- rate of conversion of 1 to 2 ([3]; presence of 10 mM H2O2, a tenfold excess): 0.6 ± 0.1 min^−
- rate of conversion of 1 into 2 ([3]; with hydrogen peroxide (Figure 2D legend)): 0.6 min⁻¹

Compound: O=C(CSc1ccccc1)Nc1cc(O)ccc1O [Compound 11, N-(2,5-dihydroxyphenyl)-2-(phenylthio)acetamide]
- selectivity factor (ratio of IC50 of normal cells over IC50 of AML cells) [1]: limited selectivity
